{"data": "Experimental data pooled from the literature", "note": "Each line is one published result; the experiments were not run side by side."}
{"SMILES": "COCCc1nc2nc(C)cc(Nc3ccc(S(F)(F)(F)(F)F)cc3)n2n1", "assay": "nephelometry", "system": "aqueous buffer", "conditions": "pH 6.5", "solubility": "31 to 62 µM"}
{"SMILES": "COc1ccc2c(c1)c(CC(=O)O)c(C)n2C(=O)c1ccc(Cl)cc1", "system": "PBS", "conditions": "20 h, pH 7.4, 20 °C", "solubility": "246 µg/mL"}
{"SMILES": "Cl.Clc1ccc2c(c1)nc(NCCNCc1ccccc1)n2Cc1ccccc1", "assay": "shake flask", "system": "aqueous buffer", "conditions": "20 h, pH 6.5, 25 °C", "solubility": "25 µM"}
{"SMILES": "Brc1cccc2c(NCc3ccccc3)nc(NCc3ccccc3)nc12", "system": "aqueous buffer", "conditions": "pH 6.2", "solubility": "0.13 µg/mL"}
{"SMILES": "CCCn1nc(C(=O)N2CCCCC2)c2c1CCC(NCCN1CCCCC1)C2 (stereo not shown)", "system": "PBS", "conditions": "16 h, pH 7.4", "solubility": "1740 µM"}
{"SMILES": "CC(C)(C)n1nc(-c2ccc3nc(OC4CC4)ccc3c2)c(C(N)=O)c1N", "system": "PBS", "conditions": "pH 6.5, 25 °C", "solubility": "96.3 µM"}
{"SMILES": "CN1CCN([C@H]2CC[C@@H](Nc3nccc4[nH]c(-c5cc(F)cc(F)c5)nc34)CC2)CC1", "assay": "shake flask", "system": "aqueous buffer", "conditions": "pH 6.5", "solubility": "> 200 µM"}
{"SMILES": "O=C(c1ccccn1)N(Cc1cccs1)C1(C(=O)NC2CCCCC2)CCCCC1", "system": "aqueous buffer", "conditions": "pH 7.4", "solubility": "6.5 µg/mL"}
{"SMILES": "COC(=O)c1ccc2c(c1)nc(C1CCNCC1)n2Cc1ccccc1", "assay": "shake flask", "system": "aqueous buffer", "conditions": "20 h, pH 6.5, 25 °C", "solubility": "200 µM"}
{"SMILES": "CCOc1ccc2cc(-c3nn(C4CCCCCC4)c(N)c3C(N)=O)ccc2n1", "system": "PBS", "conditions": "pH 6.5, 25 °C", "solubility": "46.5 µM"}
{"SMILES": "O=C(O)c1ccc(-c2nnc(-c3ncccn3)nn2)cc1", "system": "water", "solubility": "≤ 200 µM"}
{"SMILES": "Cc1cccc(F)c1N1CCC(N2Cc3cn(CC(C)(F)F)nc3N(Cc3ccccc3C(F)(F)F)C2=O)CC1", "system": "aqueous buffer", "conditions": "pH 7.4", "solubility": "10 µM"}
{"SMILES": "Cc1cc(F)cc(Nc2nc(NCc3ccccc3)c3ccccc3n2)c1", "system": "aqueous buffer", "conditions": "pH 6.2", "solubility": "< 0.01 µg/mL"}
{"SMILES": "O=C(Nc1cc(F)c(F)c(F)c1)c1ccc(F)c(S(=O)(=O)NCc2cccc(B(O)O)c2)c1", "system": "aqueous buffer", "conditions": "pH 2", "solubility": "174 µg/mL"}
{"SMILES": "O=C(Nc1ccc(S(=O)(=O)N2CCC(Cl)CC2)cc1)c1ccc([N+](=O)[O-])o1", "system": "aqueous buffer", "conditions": "pH 6.2", "solubility": "9.2 µM"}
{"SMILES": "O=C(O)c1ccccc1O", "system": "PBS", "conditions": "pH 7.4", "solubility": "7700 µg/mL"}
{"SMILES": "CC[C@H](C)[C@H](NC(=O)[C@H](Cc1ccccc1)NC(=O)[C@H](Cc1ccc(O)cc1)NC(=O)[C@@H]1CCCN1C(=O)[C@@H](N)Cc1ccc(O)cc1)C(=O)N1CCC[C@H]1C(=O)N[C@@H](CC(C)C)C(=O)NCC(=O)NCC(=O)NCC(=O)N[C@@H](CCC(=O)O)C(=O)N[C@H](C(=O)N[C@@H](CC(N)=O)C(=O)N[C@@H](CC(C)C)[C@@H](O)CC(=O)N[C@H](C(=O)N[C@@H](C)C(=O)N[C@@H](CCC(=O)O)C(=O)N1CCC[C@@H]1C(=O)N[C@@H](CCCCNC(=O)CCC(=O)O[C@H]1CC[C@@]2(C)C(=CC[C@H]3[C@@H]4CC[C@H]([C@H](C)CCCC(C)C)[C@@]4(C)CC[C@@H]32)C1)C(N)=O)C(C)C)C(C)C", "system": "aqueous buffer", "conditions": "pH 6.5", "solubility": "< 1 µg/mL"}
{"SMILES": "CC(C)CC(=O)N1CCC[C@H](COc2cccc3c2C(N)=NS(=O)(=O)[N-]3)C1.[Na+]", "system": "ethanol", "solubility": "217000 µM"}
{"SMILES": "O=C(NCCN1CCCC1)c1cc(-c2ccc(CN3CCOCC3)cc2)nc2ccc(F)cc12.O=C(O)C=CC(=O)O", "system": "simulated gastric fluid", "conditions": "pH 2, 37 °C, acidic", "solubility": "> 6490 µM"}
{"SMILES": "CCC(C)n1ncn(-c2ccc(N3CCN(c4ccc(OCC5COC(Cn6cncn6)(c6ccc(Cl)cc6Cl)O5)cc4)CC3)cc2)c1=O (stereo not shown)", "system": "aqueous buffer", "conditions": "pH 6", "solubility": "2.5 µg/mL"}
{"SMILES": "OCCOc1cccc2c(NCc3ccccc3)nc(N3CCOc4ccccc43)nc12", "system": "aqueous buffer", "conditions": "pH 6.2", "solubility": "0.48 µg/mL"}
{"SMILES": "CCCCOC(=O)c1ccc(N)cc1", "system": "PBS", "conditions": "pH 7.4", "solubility": "226 µg/mL"}
{"SMILES": "O=C(Nc1cc(F)ccc1C(=O)O)c1ccc(-c2ccccc2)cc1", "assay": "shake flask", "system": "aqueous buffer", "conditions": "24 h, pH 6.5, 25 °C", "solubility": "5 µM"}
{"SMILES": "CC[C@H](C)[C@H](NC(=O)[C@H](CCCNC(=N)N)NC(=O)[C@H](CCC(=O)O)NC(C)=O)C(=O)N[C@H]1CSSC[C@@H](C(=O)N[C@H](C(N)=O)[C@@H](C)O)NC(=O)[C@H](CCCNC(=N)N)NC(=O)[C@H](Cc2c[nH]cn2)NC(=O)[C@H](C)NC(=O)CNC(=O)[C@H](Cc2c[nH]c3ccccc23)NC(=O)[C@H](CC(=O)O)NC(=O)[C@H](CCC(N)=O)NC(=O)[C@H](Cc2c[nH]c3ccccc23)NC(=O)[C@H](C(C)C)NC1=O", "system": "PBS", "conditions": "pH 7.4", "solubility": "4290 µg/mL"}
{"SMILES": "Cc1c(F)cccc1NC(=O)Nc1ccc(Cl)c(S(=O)(=O)[C@H]2CCCNC2)c1O", "system": "aqueous buffer", "conditions": "4 h, pH 5", "solubility": "6 µg/mL"}
{"SMILES": "CCn1c(-c2nc3cc(C(=O)N4CCC[C@@H](N)C4)cc(OC)c3n2C)cc2cccnc21", "system": "aqueous buffer", "solubility": "396 µM"}
{"SMILES": "COc1c(Cl)cccc1Nc1nc(NCc2ccccc2)c2ccccc2n1", "system": "aqueous buffer", "conditions": "pH 5", "solubility": "0.5 µg/mL"}
{"SMILES": "CCOc1nc2nc(C)cc(Nc3ccc(C(F)(F)F)cc3)n2n1", "assay": "nephelometry", "system": "aqueous buffer", "conditions": "pH 6.5", "solubility": "19 to 37 µM"}
{"SMILES": "COc1cccc2c(-c3ccccc3)cc(-c3ccc(-c4ccc(C(=O)O)cc4)[nH]3)nc12", "system": "PBS", "conditions": "pH 7.4", "solubility": "0.26 µM"}
{"SMILES": "Cc1ccc(S(=O)(=O)NCc2ccc(C(=O)NCCN(Cc3ccccc3)C(C)C)cc2)cc1", "system": "aqueous buffer", "conditions": "pH 6.2", "solubility": "0.12 µg/mL"}
{"SMILES": "O=C(/C=C/c1ccc(CN(CCO)CCc2c[nH]c3ccccc23)cc1)NO", "assay": "HPLC", "system": "water", "conditions": "48 h, pH 6, 25 °C", "solubility": "8 µg/mL"}
{"SMILES": "COc1cccc(OC)c1-c1cc(C(=O)N[C@@H](CC(C)C)C(=O)O)nn1-c1ccnc2cc(Cl)ccc12", "system": "aqueous buffer", "conditions": "pH 5", "solubility": "52.9 µg/mL"}
{"SMILES": "COc1cccc2c(NCc3ccccc3)nc(N3CCNc4ccccc43)nc12", "system": "aqueous buffer", "conditions": "pH 6.2", "solubility": "10.2 µg/mL"}
{"SMILES": "CN1CCN(C2CCN(c3nccc4[nH]c(-c5cc(F)cc(F)c5)nc34)CC2)CC1", "assay": "shake flask", "system": "aqueous buffer", "conditions": "pH 6.5", "solubility": "> 200 µM"}
{"SMILES": "[Br-].c1ccc(-c2n(Cc3ccc4ccccc4c3)cc[n+]2Cc2ccc3ccccc3c2)cc1", "system": "water", "solubility": "< 500 µg/mL"}
{"SMILES": "CS(=O)(=O)c1ncn2c(NCc3c(F)ccc4c3CCO4)ncc(-c3ccc(C4CC4)nc3)c12", "system": "FaSSIF", "solubility": "26.5 µg/mL"}
{"SMILES": "Cl.Clc1ccc2c(nc(N3CCNCC3)n2Cc2ccccc2)c1-c1ccccc1", "assay": "shake flask", "system": "aqueous buffer", "conditions": "20 h, pH 6.5, 25 °C", "solubility": "195 µM"}
{"SMILES": "CCn1cc(CNC(=O)C2=C(C)NC(Nc3nc4ccc(F)c(N)c4o3)=NC2c2ccc(C)cc2Cl)cn1 (stereo not shown)", "system": "aqueous buffer", "conditions": "6 h, pH 7.4", "solubility": "< 1 µg/mL"}
{"SMILES": "CN(CCOc1ccc(CC2SC(=O)NC2=O)cc1)c1ccccn1 (stereo not shown)", "system": "aqueous buffer", "conditions": "pH 7.4", "solubility": "≥ 144 µM"}
{"SMILES": "N=C(N)NCc1ccc(NC(=O)C23CC(C(=O)Nc4ccc(C5=CCN(C(=N)N)CC5)cc4)(C2)C3)cc1", "assay": "shake flask", "system": "aqueous buffer", "conditions": "pH 7.4", "solubility": "770 µg/mL"}
{"SMILES": "OCCOc1ccccc1", "system": "PBS", "conditions": "48 h, pH 7.4, 25 °C", "solubility": "180000 µM"}
{"SMILES": "Cc1ccc(Nc2nc(NCc3ccccc3)c3ccccc3n2)cc1F", "system": "aqueous buffer", "conditions": "pH 5", "solubility": "0.13 µg/mL"}
{"SMILES": "CCOc1ccc2cc(-c3nn(C(C)C)c(N)c3C(N)=O)cnc2c1", "system": "PBS", "conditions": "pH 6.5, 25 °C", "solubility": "99 µM"}
{"SMILES": "Brc1ccc2c(c1)nc(C1CCNCC1)n2Cc1ccccc1", "assay": "shake flask", "system": "aqueous buffer", "conditions": "20 h, pH 6.5, 25 °C", "solubility": "110 µM"}
{"SMILES": "CCOC(=O)C1=C(C)NC(C)=C(C(=O)OC)C1c1cccc([N+](=O)[O-])c1 (stereo not shown)", "system": "FaSSIF", "conditions": "24 h, pH 7.4, 37 °C", "solubility": "8 µg/mL"}
{"SMILES": "Cc1cc2[nH]c(-c3cc(F)cc(F)c3)nc2c(N2CCC(CN3CCN(C)CC3)CC2)n1", "assay": "shake flask", "system": "aqueous buffer", "conditions": "pH 6.5", "solubility": "> 200 µM"}
{"SMILES": "Cc1c(F)cccc1Nc1nc(NCc2ccccc2)c2ccccc2n1", "system": "aqueous buffer", "conditions": "pH 7.4", "solubility": "< 0.01 µg/mL"}
{"SMILES": "NC(=O)c1ccc(N(Cc2ccc(C3CCCCC3)cn2)C(=O)[C@H]2CCN2S(=O)(=O)c2c(F)c(F)c(F)c(F)c2F)cc1O", "system": "simulated intestinal fluid", "solubility": "117 µg/mL"}
{"SMILES": "COc1cc(C(=O)O)cc(OC)c1O", "system": "water", "conditions": "72 h, 25 °C", "solubility": "7400 µM"}
{"SMILES": "CC(C)C[C@H](NC(=O)[C@H](CCc1ccccc1)NC(=O)CN1CCOCC1)C(=O)N[C@@H](Cc1ccccc1)C(=O)N[C@@H](CC(C)C)C(=O)[C@@]1(C)CO1", "system": "PBS", "conditions": "24 h, pH 7.4", "solubility": "1.12 µg/mL"}
{"SMILES": "Cc1cc(Nc2ccc(Cl)cc2)n2nc(C(C)C)nc2n1", "assay": "nephelometry", "system": "aqueous buffer", "conditions": "pH 6.5", "solubility": "83 to 170 µM"}
{"SMILES": "CCOc1ccc2cc(-c3nn(C(C)(C)C)c(N)c3C(N)=O)cnc2c1", "system": "PBS", "conditions": "pH 6.5, 25 °C", "solubility": "26 µM"}
{"SMILES": "CCCCOC(=O)c1ccc(O)cc1", "system": "PBS", "conditions": "pH 7.4", "solubility": "310 µg/mL"}
{"SMILES": "c1ccc(CNc2nc(N3CCNc4ccccc43)nc3ccccc23)cc1", "system": "aqueous buffer", "conditions": "pH 6.2", "solubility": "18 µg/mL"}
{"SMILES": "CCc1nc2nc(C)cc(Nc3ccc(S(F)(F)(F)(F)F)cc3)n2n1", "assay": "nephelometry", "system": "aqueous buffer", "conditions": "pH 6.5", "solubility": "34 to 66 µM"}
